iPSC survival up = increases survival of single human iPS cells; hiPSC single-cell survival, ATPlite luminescence; 100% = ROCK inhibitor wells, 0% = DMSO; survival enhancement, % at 20 µM; actives 0.044% (n = 360,000); in the data active = survival enhancement above about 18%;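 also: cells exposed to compounds for 16 hours before the ATP read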
APJ antag = antagonists of human APJ apelin receptor; P35414; CHO-K1 APJ beta-arrestin complementation, luminescence; inhibition, % at 20 µM; actives 0.32% (n = 330,000);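 active = inhibition above about 40% at 20 µM, limit read from the data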;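 also: cells challenged with 10 nM apelin-13 agonist together with compound; plate controls were apelin-13 plus DMSO wells for no effect and DMSO wells lacking apelin-13 for full effect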
CCR6 antag = blocks CCL20-driven beta-arrestin recruitment at human CCR6. P51684. CHO-K1 CCR6 PathHunter beta-arrestin, luminescence, CCL20-stimulated. inhibition, % at 20 µM. actives 0.49% (n = 340,000). AID 493098;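 active = compounds whose inhibition of the agonist-driven luminescence signal at 20 µM reaches about 50%, limit read from the data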;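 also: cells stimulated with CCL20 at 14 nM final; plate controls were DMSO with CCL20 for no effect and DMSO without agonist for full effect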
APJ agonist = agonists of human APJ apelin receptor. P35414. CHO-K1 APJ PathHunter beta-arrestin, luminescence; 0% DMSO wells, 100% apelin. activation, % at 20 µM. actives 0.11% (n = 330,000). AID 2520;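 active = activation more than six SD over the plate average, tested at 20 µM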;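 also: 0% = DMSO alone and 100% = apelin-13 at 10 nM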
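Assay system: CHO-K1 cells stably expressing ProLink-tagged human APJ and arrestin–beta-gal acceptor. Compound dosing: 20 µM single point, 1% DMSO. Times: 16-18 h seeding, 90 min dark compound exposure, 60 min detection. Detection: beta-gal luminescence. Evaluation: APJ–arrestin association signal. Controls: negative DMSO alone, positive Apelin-13 at 10 nM.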
EBI2 antag = EBI2 (human) antagonism; P32249; EBI2 beta-arrestin recruitment, luminescence, 7a,25-OHC stimulated; inhibition, % at 5 µM; actives 0.81% (n = 360,000); in the data active = inhibition above about 38%;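 also: enzyme fragment complementation signal reports receptor beta-arrestin coupling in cells; 0% = agonist plus DMSO wells and 100% = wells without agonist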
Target sequence (P32249 whole entry, looked up, the tested form may be a part): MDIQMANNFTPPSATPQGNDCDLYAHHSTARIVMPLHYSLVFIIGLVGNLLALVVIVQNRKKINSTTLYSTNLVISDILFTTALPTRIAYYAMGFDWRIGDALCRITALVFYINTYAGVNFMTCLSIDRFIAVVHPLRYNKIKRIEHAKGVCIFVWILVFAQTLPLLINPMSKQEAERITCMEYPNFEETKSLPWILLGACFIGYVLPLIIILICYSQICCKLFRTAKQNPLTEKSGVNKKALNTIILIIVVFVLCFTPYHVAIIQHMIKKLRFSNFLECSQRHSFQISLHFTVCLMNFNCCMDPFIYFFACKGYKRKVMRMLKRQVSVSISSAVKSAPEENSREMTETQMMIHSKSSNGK
CXCR6 block = blocks human CXCR6 beta-arrestin recruitment | O00574 | CHO-K1 PathHunter CXCR6 beta-arrestin, luminescence | inhibition, % at 20 µM | actives 0.36% (n = 360,000) | AID 602244; in the data active = inhibition above about 34%, passing the limit was not always enough;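 also: antagonist mode with CXCL16 agonist at 10 nM final; 0% = 10 nM CXCL16 with DMSO and 100% = unstimulated wells without agonist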
APJ ag confirm = confirmation of human APJ apelin receptor agonists. AID 2764. activation, % at 20 µM. shares compounds with APJ agonist. actives 10% (n = 310). CHO-K1 APJ PathHunter beta-arrestin, luminescence;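 active = activation above 40%, taking the highest of four retests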;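 also: plate controls were DMSO wells for no effect and apelin-13 at 10 nM for full effect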
An asterisk follows results filed as active. Most compounds without a hit are left out; they make up all but 1.5% or so of the library.

`O=C(c1ccc([N+](=O)[O-])o1)N1CCN(c2nc3c(Cl)cccc3s2)CC1` gave iPSC survival up 0, APJ antag -22, CCR6 antag -6, APJ agonist 32*, EBI2 antag -12, CXCR6 block -16 and APJ ag confirm 7.
Screening CC(C)(C)c1nc2ccc(NS(=O)(=O)c3ccc(F)c(F)c3F)cc2[nH]1 returned iPSC survival up 2, APJ antag -3, CCR6 antag -8, APJ agonist 4, EBI2 antag -8 and CXCR6 block -1.
Screening N/C(=N\OC(=O)c1cccc(Br)c1)c1ccccn1 returned iPSC survival up 0, APJ antag -158, CCR6 antag -37, APJ agonist 34*, EBI2 antag -39, CXCR6 block -22 and APJ ag confirm 11.
`COc1cc(OC)cc(-c2n[nH]c(=S)n2-c2cc(OC)ccc2OC)c1` gave iPSC survival up 3, APJ antag -3, CCR6 antag 20, APJ agonist 36*, EBI2 antag -10, CXCR6 block 3 and APJ ag confirm 40*.
For CC(C)C(=O)N1CCN(c2ccc(NC(=O)COc3ccccc3[N+](=O)[O-])cc2)CC1 the results were iPSC survival up 0, APJ antag -21, CCR6 antag -6, APJ agonist 16*, EBI2 antag -15, CXCR6 block -5 and APJ ag confirm 54*.
Screening O=C(COC(=O)/C=C/c1ccc(OC(F)F)cc1)Nc1cccc(S(=O)(=O)N2CCOCC2)c1 returned iPSC survival up -2, APJ antag 19, CCR6 antag 7, APJ agonist -4, EBI2 antag 33 and CXCR6 block 1.
`Cc1csc2nc(COC(=O)c3ccc(Cl)c([N+](=O)[O-])c3)cc(=O)n12` gave iPSC survival up 0, APJ antag -3, CCR6 antag 19, APJ agonist 30*, EBI2 antag 9, CXCR6 block 24 and APJ ag confirm 10.
Screening C[C@H](CO)N1C[C@H](C)[C@H](CN(C)S(=O)(=O)c2ccc(Cl)cc2)OCc2cnnn2CCCC1=O returned iPSC survival up 1, EBI2 antag 1 and CXCR6 block 4.
For Cc1ccccc1N=Nc1ccc(O)c2ncccc12 the results were iPSC survival up 0, CCR6 antag 48, EBI2 antag 8 and CXCR6 block 14.
CCOc1ccc2nc3cc(NCc4ccc(OC)cc4)ccc3c(N)c2c1 was read as iPSC survival up -1, APJ antag -15, CCR6 antag -10, APJ agonist 30*, EBI2 antag -12, CXCR6 block -12 and APJ ag confirm -4.
Screening CCOc1cc([N+](=O)[O-])cc2c1C(=O)Nc1ccccc1O2 returned iPSC survival up 3, APJ antag -20, CCR6 antag -10, APJ agonist 14*, EBI2 antag -4, CXCR6 block -8 and APJ ag confirm 11.
`CS(=O)(=O)c1ccc2nc(NC(=O)Nc3cccc(Cl)c3)sc2c1` gave iPSC survival up -1, APJ antag -20, CCR6 antag 7, APJ agonist 28*, EBI2 antag -6, CXCR6 block 6 and APJ ag confirm 16.
Screening O=C(/C=C/c1ccncc1)c1ccc(NC(=O)c2ccccc2F)cc1 returned iPSC survival up -1, CCR6 antag 69*, EBI2 antag 14 and CXCR6 block 40.
For N/C(Cc1ccccc1)=N\OC(=O)c1cccc2ccccc12 the results were iPSC survival up 1, APJ antag -33, CCR6 antag 6, APJ agonist 12*, EBI2 antag 15, CXCR6 block -26 and APJ ag confirm 37.
Screening COc1cc(NC(=O)c2ccccc2)ccc1NC(=O)c1cc2ccccc2o1 returned iPSC survival up 2, APJ antag 3, CCR6 antag -5, APJ agonist 17*, EBI2 antag -10, CXCR6 block -1 and APJ ag confirm 1.
Screening Cc1ccc(-c2cc(C(=O)Nc3ccncc3)c3ccccc3n2)cc1 returned iPSC survival up 0, APJ antag -24, CCR6 antag -36, APJ agonist 31*, EBI2 antag -41, CXCR6 block -6 and APJ ag confirm 11.
Screening CCC(C)NC(=O)CSC1=Nc2ccccc2C2=NC(CC(=O)NCc3ccc(F)cc3)C(=O)N12 (stereo not drawn) returned iPSC survival up 3, APJ antag -16, CCR6 antag 7, APJ agonist 51*, EBI2 antag -2, CXCR6 block -4 and APJ ag confirm 8.
Screening CC(C)(C)c1ccc(C(=O)NNC(=S)NC(=O)c2cccnc2)cc1 returned iPSC survival up 0, APJ antag 22, CCR6 antag 27, APJ agonist -5, EBI2 antag -13 and CXCR6 block 28.
`O=C(NC1CCCCC1)c1cc2ccccc2cc1O` gave iPSC survival up 1, APJ antag -54, CCR6 antag -7, APJ agonist 13*, EBI2 antag -8, CXCR6 block -9 and APJ ag confirm 12.
For N/C(=N\OC(=O)c1ccc(Cl)c(Cl)c1)c1ccccn1 the results were iPSC survival up -2, APJ antag -103, CCR6 antag -20, APJ agonist 10, EBI2 antag -19 and CXCR6 block -15.
For COCCN1C(=O)CCC1(C)c1nnnn1-c1ccc2ccccc2c1 (stereo not drawn) the results were EBI2 antag -9.
Nc1ncnc2c1ncn2C1C=C(CO)C(O)C1O (stereo not drawn) was read as iPSC survival up 0, CCR6 antag 8, EBI2 antag 4 and CXCR6 block -3.
`CC(OC(=O)COc1cccc2c1OC(C)(C)C2)C(=O)Nc1ccc(S(N)(=O)=O)cc1` (stereo not drawn) gave iPSC survival up -1, APJ antag 15, CCR6 antag -11, APJ agonist -2, EBI2 antag 4 and CXCR6 block -7.
Cc1nc(NCCc2ccccc2)c2nnn(Cc3ccccc3)c2n1 was read as iPSC survival up 1, APJ antag -21, CCR6 antag 11, APJ agonist -2, EBI2 antag -4 and CXCR6 block 3.
For CCC(=O)N1CCN(c2c(Cl)cccc2[N+](=O)[O-])CC1 the results were iPSC survival up -2, APJ antag -18, CCR6 antag 18, APJ agonist -2, EBI2 antag -3 and CXCR6 block 4.
Screening CCOc1cc2[nH]c(=S)n(CCCN3CCOCC3)c(=O)c2cc1OCC returned iPSC survival up 0, APJ antag 1, CCR6 antag -1, APJ agonist 17*, EBI2 antag 8, CXCR6 block -1 and APJ ag confirm 24.

Bioassay records deposited in PubChem by Sanford-Burnham Center for Chemical Genomics.
